Data set [1] can be described thus: Cytotoxicity against mouse BMDM cells assessed as growth inhibition at 10 times MIC after 24 hrs by MTS assay. The data set is classed as cell-based. Summed up: (§1)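 Vero cells or mouse bone-marrow-derived macrophages plated at 20,000 cells/well and allowed to adhere overnight (37 °C, 5% CO2). Compounds added at several concentrations for 24 h, then MTS for 2 h, with OD read at 490 nm. IC50 is the concentration giving 50% viability loss; a compound counts as toxic if IC50 ≤10× MIC.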
On the technique in general: Tetrazolium assays rely on reduction of a dye to a coloured formazan, in cell work by metabolically active cells.

For data set [2], the system named is Mycobacterium tuberculosis. Description: Ex-vivo antitubercular activity against Mycobacterium tuberculosis H37Rv infected in mouse BMDM cells assessed as reduction in intracellular bacterial level after 4 days at 5 times MIC. The format is functional. Set-up: scale not given: the % may be the effect or the level left.
The next data set concerns Vero. Description: (§2) Cytotoxicity against african green monkey Vero cells assessed as growth inhibition at 10 times MIC after 24 hrs by MTS assay. The data set is classed as cell-based. The conditions noted are these: chlorocebus sabaeus, vero, 24 h. The method, boiled down:
as §1

Data set [3] deals with Mycobacterium tuberculosis. Description: Antitubercular activity against Mycobacterium tuberculosis H37Rv after 4 weeks by agar proportion method. The data set is classed as functional. The conditions noted are these: 672 h. Summed up: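 Agar proportion method on Middlebrook 7H10 agar slants with OADC; compounds in DMSO added at 0.1 mL per 1.9 mL medium. Inoculum was H37Rv grown on L–J medium and suspended in saline with 0.05% Tween-80, ~10^5 bacilli per tube. Incubated 37 °C for 4 weeks; MIC is the lowest concentration with no visible growth.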

Data set [4] is described as follows: as §2. The format is cell-based. The conditions noted are these: chlorocebus sabaeus, Vero cells; read-out: GI. Summed up: as §1
For data set [5], the system named is Mycobacterium tuberculosis. Description: Antitubercular activity against Mycobacterium tuberculosis H37Rv infected in Swiss mouse infected assessed as mouse survival at 100 mg/kg/day, po for 28 days measured on day 30 post infection. The format is functional. The method, boiled down:
(§3)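 Outbred Swiss mice infected i.v. with H37Rv at 10^7 CFU/mouse, in groups of 6–8. Daily oral dosing for 28 days: test compounds at 100 mg/kg in peanut oil, or isoniazid at 25 mg/kg. Percent survivors and mean survival time were recorded on day 30 and day 40.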

The test system of data set [6] is Mycobacterium tuberculosis. Description: Antitubercular activity against Mycobacterium tuberculosis H37Rv infected in Swiss mouse infected assessed as mean survival time of mouse survival at 100 mg/kg/day, po for 28 days measured on day 40 post infection. The data set is classed as functional. The method, boiled down: as §3
Data set [7] relates to Mycobacterium tuberculosis. In words: Antitubercular activity against Mycobacterium tuberculosis H37Rv infected in Swiss mouse infected assessed as mean survival time of mouse at 100 mg/kg/day, po for 28 days measured on day 30 post infection. The format is functional. The method, boiled down: as §3
Data set [8] has as its system Mycobacterium tuberculosis. Description: Antitubercular activity against Mycobacterium tuberculosis H37Rv infected in Swiss mouse infected assessed as mouse survival at 100 mg/kg/day, po for 28 days measured on day 40 post infection. The data set is classed as functional. The method, boiled down: as §3
Data set [9] relates to Mycobacterium tuberculosis. Description: Antitubercular activity against Mycobacterium tuberculosis H37Rv infected in Swiss mouse assessed as inhibition of viable bacterial counts in lungs at 100 mg/kg, po for 28 days measured on day 30 post infection. The format is functional.
Data set [10] has as its system Mycobacterium tuberculosis. Description: Antitubercular activity against Mycobacterium tuberculosis H37Rv infected in Swiss mouse assessed as inhibition of viable bacterial counts in lungs at 25 mg/kg, po for 28 days measured on day 30 post infection. The data set is classed as functional. Summed up: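 Outbred Swiss mice infected i.v. with H37Rv at 10^7 CFU/mouse, in groups of 6–8. Test compounds were given orally at 100 mg/kg daily for 28 days in peanut oil; isoniazid at 25 mg/kg for 28 days. On day 30, serial dilutions of lung homogenate were plated on 7H11 agar and colonies counted after 3–4 weeks at 37 °C. Result is % inhibition of lung CFU versus untreated controls.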

Data set [11] concerns Mycobacterium tuberculosis. In words: Antitubercular activity against Mycobacterium tuberculosis H37Rv infected in Swiss mouse infected assessed as mouse survival at 25 mg/kg/day, po for 28 days measured on day 40 post infection. The data set is classed as functional. Summed up:
as §3

Data set [12] has as its system Mycobacterium tuberculosis. Description: Antitubercular activity against Mycobacterium tuberculosis H37Rv infected in Swiss mouse infected assessed as mean survival time of mouse at 25 mg/kg/day, po for 28 days measured on day 30 post infection. The format is functional. Summed up: as §3
In a further data set the test system is Mus musculus. Description: Antitubercular activity against Mycobacterium tuberculosis H37Rv infected in Swiss mouse infected assessed as mouse survival at 25 mg/kg/day, po for 28 days measured on day 30 post infection. The data set is classed as functional. The method, boiled down:
as §3

Values after ≈ are worked out from the molar mass of the structure shown.

What is called MIC is the lowest concentration that inhibits growth of the organism. Usually inhibition in vivo stands for the change of the read-out against control, counted positive when it falls.

In the case of `O=C(/C=C/c1ccc(-n2ccnc2)cc1)c1ccc(OCc2cc(F)ccc2F)cc1`, the Activity result is reported as “Non-toxic” in [1], less than 50% in data set [2] and “Non-toxic” in the data set on Vero. The molecule also yielded an MIC in data set [3] of 3.12 µg/mL (≈ 7.49 µM).

Regarding `O=C(/C=C/c1ccc(-n2ccnc2)cc1)c1ccc(OCc2cc(Cl)ccc2Cl)cc1`, in [4], the inhibition at 24 h, 10 times MIC amounted to 50%. The lowest concentration to inhibit growth in data set [3] (MIC) was 3.12 µg/mL (≈ 6.94 µM).

The molecule `O=C(/C=C/c1ccc(-n2ccnc2)cc1)c1ccc(Oc2ccc(C(F)(F)F)cc2[N+](=O)[O-])cc1` returned an MIC in [3] of 12.5 µg/mL (≈ 26.1 µM).

Consider `O=C(/C=C/c1ccc(OCc2cc(F)ccc2F)cc1)c1ccc(-n2cncn2)cc1`, for which the MIC in data set [3] is more than 25 µg/mL.

`O=C(/C=C/c1ccc(-n2cncn2)cc1)c1ccc(OCc2ccc(F)cc2F)cc1`: the MIC in data set [3] was 12.5 µg/mL (≈ 29.9 µM).

Turning to `O=C(/C=C/c1ccc(-n2ccnc2)cc1)c1ccc(OCc2ccc(F)cc2F)cc1`, the survival at 100 mg/kg/day in data set [5] and in [8] was 100% each time. Besides, the MST in data set [6] came out at 40 days; in data set [7], 30 days. Also, the Activity result is on record as “Non-toxic” in data set [1], 71% in data set [2] and “Non-toxic” in the data set on Vero. Also, the inhibition in vivo at 100 mg/kg in data set [9] came out at 40%. Moreover, the MIC in [3] was 1.56 µg/mL (≈ 3.75 µM).

With `O=C(/C=C/c1ccc(-n2ccnc2)cc1)c1ccc(OCc2cccc(Cl)c2)cc1`, the MIC in [3] was 6.25 µg/mL (≈ 15.1 µM).

On to `O=C(/C=C/c1ccc(-n2cncn2)cc1)c1ccc(-n2cncn2)cc1`, for which the MIC in data set [3] was more than 25 µg/mL.

`O=C(/C=C/c1ccc(OCc2cc(Cl)ccc2Cl)cc1)c1ccc(-n2ccnc2)cc1` yielded an MIC in data set [3] of 12.5 µg/mL (≈ 27.8 µM).

Take `O=C(/C=C/c1ccc(-n2cncn2)cc1)c1ccc(Oc2ccc(C(F)(F)F)cc2[N+](=O)[O-])cc1`: in data set [3], it took 12.5 µg/mL (≈ 26 µM) to inhibit growth (MIC).

For the molecule `O=C(/C=C/c1ccc(-n2cncn2)cc1)c1ccc(OCc2cc(F)ccc2F)cc1`, the inhibition at 24 h, 10 times MIC in [4] was 50%. Also, the MIC in data set [3] is 3.12 µg/mL (≈ 7.47 µM).

In turn, `O=C(/C=C/c1ccc(-n2cncn2)cc1)c1ccc(OCc2ccc(Cl)cc2Cl)cc1` displayed an MIC in data set [3] of more than 25 µg/mL.

`O=C(/C=C/c1ccccc1)c1ccc(OCc2ccc(Cl)cc2Cl)cc1` came in with an MIC in data set [3] of 12.5 µg/mL (≈ 32.6 µM).

Regarding `O=C(/C=C/c1ccc(OCc2cc(Cl)ccc2Cl)cc1)c1ccc(-n2cncn2)cc1`, the MIC in data set [3] is more than 25 µg/mL.

`O=C(/C=C/c1ccc(OCc2ccc(Cl)cc2Cl)cc1)c1ccc(-n2cncn2)cc1` yielded an MIC in data set [3] of 25 µg/mL (≈ 55.5 µM).

On to `O=C(/C=C/c1ccc(-n2ccnc2)cc1)c1ccc(-n2ccnc2)cc1`, for which the MIC in data set [3] was more than 25 µg/mL.

Turning to `O=C(/C=C/c1ccc(OCc2ccc(Cl)cc2Cl)cc1)c1ccc(-n2ccnc2)cc1`, the survival at 100 mg/kg/day in data set [5] turned out to be 100%; in data set [8], 83%. In addition, the MST in data set [6] was 38.5 days; in [7], 30 days. The Activity result in data set [1] is recorded as “Non-toxic”; in [2], 99%; in the data set with Vero it was “Non-toxic”. In addition, the inhibition in vivo at 100 mg/kg in data set [9] came to 13%. The molecule further showed an MIC in data set [3] of 3.12 µg/mL (≈ 6.94 µM).

In turn, `O=C(/C=C/c1ccc(OCc2cccc(Cl)c2)cc1)c1ccc(-n2cncn2)cc1` came in with an MIC in data set [3] of 12.5 µg/mL (≈ 30.1 µM).

In turn, `O=C(/C=C/c1ccc(OCc2ccc(Cl)cc2Cl)cc1)c1ccc(OCc2ccc(Cl)cc2Cl)cc1` came in with an MIC in [3] of more than 25 µg/mL.

For the molecule `O=C(/C=C/c1ccc(OCc2cccc(Cl)c2)cc1)c1ccc(-n2ccnc2)cc1`, the inhibition at 24 h, 10 times MIC in [4] stood at 50%. This molecule returned an MIC in data set [3] of 3.12 µg/mL (≈ 7.52 µM).

The molecule `O=C(/C=C/c1ccc(Oc2ccc(C(F)(F)F)cc2[N+](=O)[O-])cc1)c1ccc(-n2ccnc2)cc1` showed an MIC in data set [3] of 12.5 µg/mL (≈ 26.1 µM).

For `O=C(/C=C/c1ccc(-n2ccnc2)cc1)c1ccc(OCc2ccc(Cl)cc2Cl)cc1`, the Activity result in [1] is listed as “Non-toxic”; in data set [2] it was less than 50%; in the data set on Vero it was “Non-toxic”. The minimum inhibitory concentration (MIC) in data set [3] amounted to 1.56 µg/mL (≈ 3.47 µM).

On to `O=C(/C=C/c1ccc(-n2cncn2)cc1)c1ccc(OCc2cccc(Cl)c2)cc1`, for which the results for the Activity result (in [1]; in data set [2]; with Vero) were “Non-toxic”, less than 50% and “Non-toxic”, respectively. In addition, the MIC in data set [3] was 0.78 µg/mL (≈ 1.88 µM).

Take `O=C(/C=C/c1ccc(-n2cncn2)cc1)c1ccc(OCc2cc(Cl)ccc2Cl)cc1`: in [3], the MIC is more than 25 µg/mL.

In the case of `O=C(/C=C/c1ccc(OCc2ccc(F)cc2F)cc1)c1ccc(-n2ccnc2)cc1`, the Activity in data set [2] is recorded as less than 50%.

In the case of `NNC(=O)c1ccncc1` [ISONIAZID], the Activity result (in data set [1]; in the data set with Vero) was “Non-toxic” throughout. The inhibition in vivo at 25 mg/kg in data set [10] came to 100%. For the same molecule, the survival at 25 mg/kg/day (in [11]; in the data set on Mus musculus) was 100% each time. Also, in data set [12], the MST was determined as 30 days. Moreover, the lowest concentration to inhibit growth in data set [3] (MIC) was 0.025 µg/mL (≈ 0.182 µM).

In data set [3], `O=C(/C=C/c1ccc(OCc2ccc(F)cc2F)cc1)c1ccc(-n2cncn2)cc1` came in with a minimum inhibitory concentration (MIC) of 12.5 µg/mL (≈ 29.9 µM).

These data come from ChEMBL document CHEMBL1821557, “Novel aryloxy azolyl chalcones with potent activity against Mycobacterium tuberculosis H37Rv” (Eur J Med Chem, 2011).
